Compounds with a hit are over-represented: about 4.8% of the library has one in this group of screens.
NALP1 yeast inh = blocks the NALP1 inflammasome reconstituted in yeast. S. cerevisiae NALP1/ASC/caspase-1 growth, X-gal OD620, 72 h. inhibition, % at 10 µM. 280,000 compounds, 0.61% hits. AID 2071; in the data active = inhibition mostly above about 24%, no sharp cut-off; inactive = mostly below about 32%
UCH37 DUB inh = inhibitors of human deubiquitinating enzyme UCH37; Q9Y5K5; purified proteasome/UCH37, Ub-AMC cleavage fluorescence; inhibition, % (concentration not given with the values); 330,000 compounds, 0.33% hits;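 active = mean inhibition over replicate wells above about 20%, limit read from the data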;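 note: 0% = compound-free wells with enzyme and 100% = wells lacking proteasome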
Target sequence (Q9Y5K5 whole entry, looked up): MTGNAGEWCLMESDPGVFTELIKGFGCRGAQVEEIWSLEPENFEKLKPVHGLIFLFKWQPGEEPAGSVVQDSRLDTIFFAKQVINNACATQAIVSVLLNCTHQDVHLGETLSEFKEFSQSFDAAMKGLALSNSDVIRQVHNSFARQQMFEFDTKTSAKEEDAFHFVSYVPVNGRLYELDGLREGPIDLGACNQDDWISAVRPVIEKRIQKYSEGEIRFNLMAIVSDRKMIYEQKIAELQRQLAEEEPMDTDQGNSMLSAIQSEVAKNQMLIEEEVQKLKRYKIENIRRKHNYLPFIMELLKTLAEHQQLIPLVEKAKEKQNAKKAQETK
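Material: human UCH37 enzyme supplied as purified proteasome complex / Amount: 0.15 nM proteasome as dispensed / Buffer or medium: pH 7.4 Tris-HCl (50 mM) with ovalbumin, ATP-MgCl2, DTT / Times: preincubation 30 min, reaction 25 min, room temperature / Technique: AMC fluorescence from Ub-AMC cleavage, excitation 355 nm, emission 460 nm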
Calb FLC = affects C. albicans growth with fluconazole; AID 1979; C. albicans CaCi-2 + fluconazole, Alamar Blue growth, 48 h; 300,000 compounds, 0.57% hits; growth inhibition, % (concentration not given with the values);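 active = growth inhibition above about 58% in most replicates, limit read from the data, passing the limit was not always enough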;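 note: all wells also contain fluconazole at 8 µg/ml as a sub-toxic cotreatment; 0% = median of DMSO wells and 100% = median of geldanamycin control wells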
ATG4B inhibitor = ATG4B (human) cysteine protease inhibition. 340,000 compounds, 0.51% hits. AID 504462. inhibition, % at 8.33 µM. ATG4B cleavage of LC3-PLA2, NBD-HPC fluorescence, 1 h; in the data active = inhibition above about 40%
ALR inh = inhibitors of human sulfhydryl oxidase ALR; 290,000 compounds, 3.8% hits; purified ALR, DTT oxidation, H2O2 HRP-luminol luminescence; inhibition, % (concentration not given with the values); P55789;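 active = mean replicate inhibition above about 79%, with every replicate also reaching it, limit read from the data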
Target sequence (P55789 whole entry, looked up): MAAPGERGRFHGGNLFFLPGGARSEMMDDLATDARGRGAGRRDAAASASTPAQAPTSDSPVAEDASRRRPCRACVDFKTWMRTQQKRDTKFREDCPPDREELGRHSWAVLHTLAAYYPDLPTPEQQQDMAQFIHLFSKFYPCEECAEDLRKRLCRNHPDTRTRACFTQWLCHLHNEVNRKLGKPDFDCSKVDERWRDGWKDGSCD
NLRP3 yeast inh = blocks the NALP3 inflammasome reconstituted in yeast | 330,000 compounds, 0.39% hits | AID 2825 | inhibition, % at 10 µM | Yeast reconstituted NLRP3/ASC/caspase-1, beta-gal luminescence, 24 h;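 active = inhibition of 50% or more; inactive = inhibition below 50%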;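 note: plate controls were induced DMSO wells for no effect and uninduced yeast grown without galactose for full effect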
The depositor's hits bear a star; i = inactive; x = no result given.

SMILES	NALP1 yeast inh	UCH37 DUB inh	Calb FLC	ATG4B inhibitor	ALR inh	NLRP3 yeast inh
COc1cccc2c1OC(=NO)C(C(=O)Nc1ccc(C)cc1)C2 (stereo not given)	x	2.4	x	x	x	x
CN=c1scc(C)n1/N=C/c1ccc(O)c(O)c1O	8.1	x	10.9	-8.6	99.9*	12.2
CN(C)Cc1c(O)ccc2occ(C(=O)c3ccccc3)c12	0.7	6.1	5.6	9.5	-49.9	4.2
O=C(NNC(=O)c1cc2ccccc2cc1O)c1cccs1	-7.1	0.3	91.4*	-12.7	-7.0	15.1
Cc1cccc(NC(=O)Nc2ccncc2)c1	3.6	1.8	-6.2	-7.6	84.5*	12.6
O=c1oc2cc(O)ccc2cc1-c1ccccc1	25.5	i	45.3	4.3	90.7*	37.7
COc1ccccc1C(=O)NN=C(C)CC(=O)Nc1ccc(Nc2ccccc2)cc1	x	4.1	x	x	x	x
COc1ccc(O)c(C=NNC(=O)CCC(=O)Nc2ccc(F)cc2)c1	x	-49.9	x	x	x	x
O=C(CN1CCOc2ccccc21)NCc1ccccc1	12.0	1.3	-2.1	12.9	98.4*	18.1
CC(=O)Nc1cccc(NC(=O)c2cccc(-c3ccc(O)cc3)c2)c1	24.6	-0.2	-3.9	-16.1	98.5*	17.1
Cc1ccc(C)c(N2CCN(C(=O)C3CCCN(S(=O)(=O)c4cnc[nH]4)C3)CC2)c1 (stereo not given)	-6.2	4.1	0.2	-9.7	97.0*	6.1
Oc1sc(C=Nc2ccccc2)c2ccccc12	31.6	-13.2	-69.3	-14.2	84.4*	44.9
O=C1CS/C(=N/N=C\c2ccn[nH]2)N1	x	x	-11.2	1.8	81.9*	0.7
CCOc1ccc(C(=O)Nn2cnnc2)cc1	33.4*	3.8	2.8	-4.7	-0.4	5.7
C/C(C=NNC(=O)c1ccco1)=C\c1ccccc1	x	6.5	x	x	x	x
Cc1cc(Cl)c(S(=O)(=O)NN=Cc2ccc3c(c2)OCO3)c(Cl)c1	x	1.7	x	x	x	x
Cc1ccc2c(c1)c1c(n2CC(O)CNC2CCCC2)CCCC1 (stereo not given)	x	0.9	-9.6	-1.2	89.2*	13.2
Cc1ccc(C=NNC(=O)c2n[nH]c3c2CCCC3)cc1	x	2.0	x	x	x	x
Cc1ccc(Nc2c(-c3ccc(N4CCOCC4)cc3)nc3ncccn23)cc1	11.0	-15.7	0.9	-1.9	21.5	13.6
COc1ccccc1NC(C)C(=O)Nc1ccc(C(C)=O)cc1 (stereo not given)	2.7	-0.2	6.3	-6.3	98.6*	6.9
CCNc1ccc(S(=O)(=O)N(C)C)cc1NCC(=O)Nc1c(F)cccc1F	13.3	-0.5	-16.1	-6.5	x	1.6
COc1ccc(OCc2cc(C(=O)NC3CCOCC3)no2)c2ccccc12	20.6	24.3*	31.4	5.7	-18.8	18.8
CCc1ccc(-n2cc(-c3ccc(F)cc3)[n+]3c2SCCC3)cc1	14.9	4.0	32.7	5.2	-7.5	-1.3
Cc1ccsc1-c1nc(CSCC(=O)NCc2ccc3c(c2)OCO3)c(C)o1	-7.2	2.4	-2.6	-3.7	98.9*	25.2
COc1cccc(-n2c(-c3ccccc3)c[nH]c2=S)c1	-2.3	-0.3	-12.2	-3.6	16.7	34.7
SMILES	NALP1 yeast inh	UCH37 DUB inh	Calb FLC	ATG4B inhibitor	ALR inh	NLRP3 yeast inh
Cc1cc(C)c(S(=O)(=O)Nc2cc(SCC(=O)O)c(O)c3ccccc23)cc1C	49.2*	8.8	2.6	0.6	57.3	x
COc1ccc(C=NNc2ncnc3sc4c(c23)CCCC4)cc1O	x	1.8	x	x	x	x
Cc1nc(S/C(=C/c2ccc(-c3ccc(C(=O)O)cc3)o2)C(=O)O)n[nH]1	6.5	x	13.1	-5.8	x	23.0
COc1ccccc1/C=C\C=Nn1c(-c2ccc(Cl)cc2)n[nH]c1=S	x	5.1	x	x	x	x
COc1ccc(-c2noc(CN3CCN(c4ccccc4F)CC3)n2)cc1OC	17.5	1.3	19.6	9.1	99.7*	17.6
COc1ccccc1OCCC(=O)OCC(=O)NCc1ccc(F)cc1	x	0.4	x	-8.7	x	4.2
O=C(Nc1ccccc1C(=O)O)c1cccc(NC(=O)c2ccccc2Br)c1	6.5	-2.4	0.1	0.1	x	21.4
Nc1ccc2nc(-c3ccc(N)c(Cl)c3)[nH]c2c1	-0.2	-200.6	3.6	-8.8	99.0*	22.7
CCCCc1c(O)nc(SCC(=O)N2CCOCC2)n(-c2ccc(OC)cc2)c1=O	15.3	4.1	-0.3	2.0	9.2	10.8
O=C(C1CCCN(S(=O)(=O)c2cnc[nH]2)C1)N1CCN(c2ccc(Cl)cc2)CC1 (stereo not given)	25.6	5.0	14.9	1.5	95.8*	4.5
CN1CCN(C(=S)c2ccc(N(C)C)cc2)CC1	-16.2	6.4	-2.8	4.1	98.9*	10.0
CC(=O)NS(=O)(=O)c1cccnc1Nc1ccc(Cl)c(Cl)c1	26.6	2.6	0.7	-2.3	97.9*	20.4
COc1ccccc1N1CCN(N=Cc2cc([N+](=O)[O-])ccc2Cl)CC1	x	5.8	x	x	x	x
O=C(COC(=O)c1ccccc1)NCc1ccco1	-5.7	2.1	-0.3	-0.1	-5.3	8.2
COC(=O)c1ccc2[nH]c3c(c2c1)CC(C)CC3 (stereo not given)	x	1.3	-15.6	-3.3	92.5*	-5.5
OC(COC(c1ccc(Cl)cc1)c1ccc(Cl)cc1)CN1CCN(c2ccccn2)CC1 (stereo not given)	44.7*	3.1	-20.1	8.3	1.2	19.5
CNC(=S)NN=Cc1ccc(OCc2ccccc2)c(Br)c1	x	-22.9	x	x	x	x
CC(=O)Nc1cccc(/C(C)=N/Nc2nc3ccccc3s2)c1	-0.3	x	-28.9	-17.6	97.9*	2.9
C/C(C=NNC(=O)CSc1ccccn1)=C/c1ccc(C(C)C)cc1	x	1.1	x	x	x	x
COc1ccc(-c2nc(CS(=O)CC(=O)NC3CCCCC3)c(C)o2)cc1 (stereo not given)	-2.2	-1.6	10.3	-0.2	65.8	-6.4
CC(=NNC(=O)c1cc(-c2ccncc2)nc2ccccc12)c1ccc(N2CCOCC2)cc1	x	-1.2	x	x	x	x
COc1cc(OC)c(NC(=S)NCc2ccccc2)cc1Cl	10.3	1.5	125.5*	-0.5	-11.2	4.5
O=C(Nc1nnc(-c2ccc(F)cc2)o1)c1ccco1	-56.7	7.5	15.6	0.3	95.6*	8.8
O=C(NNC(=O)c1cc(Cl)ccc1O)c1ccc(NS(=O)(=O)c2cccs2)cc1	x	-8.0	84.3*	1.6	41.2	9.9
C=CCSc1nnc(Cc2cc(=O)[nH]c(=O)[nH]2)n1-c1cc(C)ccc1C	14.6	1.4	10.4	0.8	3.8	14.7
COc1ccc(CC(=O)Nc2cccc(C(C)=NNC(=O)C3(C)CC3(Br)Br)c2)cc1 (stereo not given)	x	0.1	x	x	x	x
C/C(CC(=O)Nc1ccc(N(C)C)cc1)=N\NC(=O)c1cnccn1	15.4	x	12.3	-3.9	98.8*	9.4

Screens: PubChem BioAssay, several laboratories
